Converted amounts (≈) assume the structure as drawn.
tested on: A549; assay: Cytotoxicity against human A549 cells after 48 hrs by SRB assay; assay type: functional; conditions: A549, 48 h, read-out: ED50 (the source's name)
Method in brief: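 A-549 human lung carcinoma cells grown adherent in RPMI-1640 with 5% heat-inactivated FBS, 37 °C, 5% CO2, humidified. Cells seeded in 96-well plates, preincubated 24 h, then exposed to compounds for 48 h. Fixed with cold 10% TCA, stained with 0.4% SRB in 1% acetic acid, OD read at 540 nm. ED50 = 50% growth inhibition; doxorubicin positive control.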

SMILES	EC50 [µg/mL]
C=C(C)[C@@H]1CC[C@]2(C(=O)O)CC[C@]3(C)[C@H](CC[C@@H]4[C@@]5(C)CC[C@H](O[C@@H]6OC[C@H](O)[C@H](O)[C@H]6O[C@@H]6O[C@@H](C)[C@H](O)[C@@H](O[C@@H]7O[C@H](CO)[C@@H](O)[C@H](O)[C@H]7O)[C@H]6O)C(C)(C)[C@@H]5CC[C@]43C)[C@@H]12	> 10
C=C(C)[C@@H]1CC[C@]2(C(=O)O)CC[C@]3(C)[C@H](CC[C@@H]4[C@@]5(C)CC[C@H](O[C@@H]6OC[C@H](O[C@@H]7O[C@H](CO)[C@@H](O)[C@H](O)[C@H]7O)[C@H](O)[C@H]6O[C@@H]6O[C@@H](C)[C@H](O)[C@@H](O)[C@H]6O)[C@@](C)(CO)[C@@H]5CC[C@]43C)[C@@H]12	> 10
C[C@@H]1O[C@@H](O[C@H]2[C@H](O[C@H]3CC[C@@]4(C)[C@@H](CC[C@]5(C)[C@@H]4CC=C4[C@H]6CC(C)(C)CC[C@]6(C(=O)O)CC[C@]45C)[C@]3(C)CO)OC[C@H](O)[C@@H]2O)[C@H](O)[C@H](O[C@@H]2O[C@H](CO)[C@@H](O[C@@H]3O[C@H](CO)[C@@H](O)[C@H](O)[C@H]3O)[C@H](O)[C@H]2O)[C@H]1O	> 10
C=C(C)[C@@H]1CC[C@]2(C(=O)O)CC[C@]3(C)[C@H](CC[C@@H]4[C@@]5(C)CC[C@H](O[C@@H]6OC[C@H](O[C@@H]7O[C@H](CO)[C@@H](O)[C@H](O)[C@H]7O)[C@H](O)[C@H]6O[C@@H]6O[C@@H](C)[C@H](O)[C@@H](O)[C@H]6O)C(C)(C)[C@@H]5CC[C@]43C)[C@@H]12	> 10
C[C@@H]1O[C@@H](O[C@H]2[C@H](O[C@H]3CC[C@@]4(C)[C@@H](CC[C@]5(C)[C@@H]4CC=C4[C@H]6CC(C)(C)CC[C@]6(C(=O)O)CC[C@]45C)[C@]3(C)CO)OC[C@H](O)[C@@H]2O)[C@H](O)[C@H](O)[C@H]1O	9.6 (≈ 12.8 µM)
COc1cccc2c1C(=O)c1c(O)c3c(c(O)c1C2=O)C[C@@](O)(C(=O)CO)C[C@@H]3O[C@H]1C[C@H](N)[C@H](O)[C@H](C)O1 [DOXORUBICIN]	0.02 (≈ 0.0368 µM)
C=C(C)[C@@H]1CC[C@]2(C(=O)O)CC[C@]3(C)[C@H](CC[C@@H]4[C@@]5(C)CC[C@H](O[C@@H]6OC[C@H](O[C@@H]7O[C@H](CO)[C@@H](O)[C@H](O)[C@H]7O)[C@H](O)[C@H]6O)[C@@](C)(CO)[C@@H]5CC[C@]43C)[C@@H]12	> 10
C[C@@H]1O[C@@H](O[C@H]2[C@H](O[C@H]3CC[C@]4(C)[C@H]5CC=C6[C@H]7CC(C)(C)CC[C@]7(C(=O)O)CC[C@@]6(C)[C@]5(C)CC[C@H]4C3(C)C)OC[C@H](O[C@@H]3O[C@H](CO)[C@@H](O)[C@H](O)[C@H]3O)[C@@H]2O)[C@H](O)[C@H](O)[C@H]1O	2.6 (≈ 2.9 µM)
C=C(C)[C@@H]1CC[C@]2(C(=O)O)CC[C@]3(C)[C@H](CC[C@@H]4[C@@]5(C)CC[C@H](O[C@@H]6OC[C@H](O)[C@H](O)[C@H]6O[C@@H]6O[C@@H](C)[C@H](O)[C@@H](O[C@@H]7O[C@H](CO)[C@@H](O)[C@H](O)[C@H]7O)[C@H]6O)[C@@](C)(CO)[C@@H]5CC[C@]43C)[C@@H]12	> 10

Source: ChEMBL document CHEMBL1142590, “Triterpenoid saponins from the roots of Pulsatilla koreana” (2005)
